{
  "source": "ChEMBL document CHEMBL1770122",
  "about": "“Synthesis, antibacterial and antimycobacterial activities of some new 4-aryl/heteroaryl-2,6-dimethyl-3,5-bis-N-(aryl)-carbamoyl-1,4-dihydropyridines” (2011)",
  "data": [
    {"test_system": "Mycobacterium tuberculosis", "assay": "Antimicrobial activity against multidrug-resistant Mycobacterium tuberculosis C110/09 after 4 weeks", "format": "functional", "conditions": "C110/09, 672 h", "outline": "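L-J proportion method against an MDR clinical isolate resistant to rifampicin, pyrazinamide and isoniazid. Drug in 64, 128 and 256 µg mL-1 dilutions in LJ medium slants, set overnight. Inoculated with 4 mg mL-1 suspension by 3 mm loop, 37 °C, 4 weeks. MIC is the lowest concentration fully inhibiting growth, by CFU versus controls (medium, inoculated, DMSO). Three independent determinations.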", "units": {"MIC": "µg/mL"}, "values": [
      {"smiles": "CCc1ccc(C2C(C(=O)Nc3ccccc3)=C(C)NC(C)=C2C(=O)Nc2ccccc2)cc1", "MIC": "> 256"},
      {"smiles": "CC1=C(C(=O)Nc2ccc(C)cc2)C(c2ccccn2)C(C(=O)Nc2ccc(C)cc2)=C(C)N1", "MIC": "> 256"},
      {"smiles": "CC1=C(C(=O)Nc2ccc(C)cc2)C(c2ccc[nH]2)C(C(=O)Nc2ccc(C)cc2)=C(C)N1", "MIC": 128},
      {"smiles": "CC1=C(C(=O)Nc2ccccc2C)C(c2ccccn2)C(C(=O)Nc2ccccc2C)=C(C)N1", "MIC": 256},
      {"smiles": "NC(=O)c1cnccn1", "note": "[PYRAZINAMIDE]", "MIC": 128}
    ]}
  ]
}
